In brackets after ≈: the same amount, converted by molar mass. Counter-ions that a name gives are not always drawn. Activity calls are given as the source filed them. The calls are words filed in the database; no cut-off is given here.
Legend:
[1] = Toxicity in wild-type zebrafish AB assessed as mortality at 0.8 ug/ml; design: species or system Danio rerio; conditions: in vivo
How it was run: (§1)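 Wild-type AB zebrafish were randomly allocated to wells, 30 fish per well, and exposed to the test agent at a range of concentrations.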

[2] = Toxicity in wild-type zebrafish AB assessed as mortality at 4 ug/ml; design: species or system Danio rerio; conditions: in vivo; how it was run: as §1
[3] = Toxicity in wild-type zebrafish AB assessed as mortality at 20 ug/ml; design: species or system Danio rerio; conditions: in vivo; how it was run: as §1
[4] = Toxicity in wild-type zebrafish AB assessed as mortality at 50 ug/ml; design: species or system Danio rerio; conditions: in vivo; how it was run: as §1
[5] = (§2) Toxicity in wild-type zebrafish AB assessed as mortality at 100 ug/ml; design: species or system Danio rerio; conditions: AB wild-type, in vivo; how it was run: as §1
[6] = system: K562; assay: Cytotoxicity against CM-Dil-labeled human K562 cells xenografted in wild-type zebrafish AB assessed as cell growth inhibition at 50 ug/ml measured after 2 days by fluorescence microscopic method relative to control; type: functional
How it was run: (§3)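 Wild-type AB zebrafish at 2 dpf yolk-injected with about 200 CM-DiI-labelled K562 cells, held at 35 °C to 3 dpf. Single waterborne dose in 0.1% DMSO aqueous solution, 30 fish per well. Then 2 days at 35 °C. 10 fish imaged by fluorescence microscopy and tumour-cell fluorescence intensity compared with vehicle control.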

[7] = system: K562; assay: Cytotoxicity against human K562 cells measured after 72 hrs by MTT assay; type: functional, cell-based; conditions: K562, 72 h
[8] = Stability of the compound at -20 degreeC incubated for one month; type: physicochemical; conditions: 730.5 h
[9] = system: Staphylococcus aureus; assay: Antibacterial activity against Staphylococcus aureus measured after 24 hrs by turbidimetric based microdilution method; type: functional
How it was run: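 S. aureus grown 18 h at 37 °C in MH broth, diluted 50-fold and regrown to OD600 0.8–1.0, then diluted ten-fold serially to about 1 × 10^4 CFU/mL. Compounds two-fold serially diluted, 64 to 0.0625 µg/mL. MIC read by visual turbidity after 24 h at 37 °C.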

[10] = system: K562; assay: Induction of apoptosis in human K562 cells at 5 to 15 uM measured after 24 to 48 hrs by Annexin V-FITC/propidium iodide staining based flow cytometry; type: functional, cell-based
How it was run: (§4)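 K562 cells seeded at 1 × 10^5 per well and treated 24 h and 48 h. Cells washed in PBS, resuspended in binding buffer, stained in the dark with annexin V-FITC and PI for 15 min, then analysed by flow cytometry within 1 h. Values are mean ± SD of three independent experiments.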

[11] = Half life in Sprague-Dawley rat plasma at 1 mg/ml by HPLC analysis; type: ADME, cell-free
How it was run: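 SD rat plasma diluted to 50% in water, prewarmed to 37 °C. 40 µL of a 1 mg/mL ACN stock added per 1 mL plasma. Samples taken at 0–1440 min, proteins precipitated with ACN containing internal standard, centrifuged. Supernatant quantified by C18 HPLC using the internal standard method.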

[12] = system: MCF7; assay: Cytotoxicity against human MCF7 cells incubated for 72 hrs under normoxic condition by MTT assay; type: functional, cell-based; conditions: MCF7, 72 h
How it was run: (§5)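 MCF-7 cells seeded at 2 × 10^4 cells/100 µL in duplicate and preincubated 24 h. Serial dilutions added, then 72 h at 20% O2 (normoxia) or 1% O2 (hypoxia, modular chamber). Viability by MTT under normoxia. Values are mean ± SD of three independent experiments.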

[13] = system: MCF7; assay: Cytotoxicity against human MCF7 cells incubated for 72 hrs under hypoxic condition by MTT assay; type: functional, cell-based; conditions: MCF7, 72 h; how it was run: as §5
[14] = system: MCF7; assay: Selectivity index, ratio of IC50 for human MCF7 cells under hypoxic condition to IC50 for human MCF7 cells under normoxic condition; type: functional
How it was run: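 Index computed as IC50(hypoxia)/IC50(normoxia) in MCF-7 cells, each from a 72 h MTT assay at 1% or 20% O2.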

[15] = system: K562; assay: Induction of apoptosis in human K562 cells at 0.5 to 2 uM measured after 24 to 48 hrs by Annexin V-FITC/propidium iodide staining based flow cytometry; type: functional, cell-based; how it was run: as §4
[16] = species: Danio rerio; assay: as §2; conditions: in vivo; how it was run: as §1
[17] = system: K562; assay: Cytotoxicity against CM-Dil-labeled human K562 cells xenografted in wild-type zebrafish AB assessed as cell growth inhibition at 5.6 ug/ml measured after 2 days by fluorescence microscopic method relative to control; type: functional; how it was run: as §3
[18] = system: K562; assay: Cytotoxicity against CM-Dil-labeled human K562 cells xenografted in wild-type zebrafish AB assessed as cell growth inhibition at 16.7 ug/ml measured after 2 days by fluorescence microscopic method relative to control; type: functional; how it was run: as §3
[19] = system: K562; assay: Potency index, ratio of vinylamycin IC50 to compound IC50 for human K562 cells; type: functional
[20] = Stability of the compound at -20 degreeC incubated for 3 days; type: physicochemical; conditions: 72 h

Stability [8]	Compound	IC50 [7] [µM]	IC50 [12] [µM]	IC50 [13] [µM]	Ratio IC50 [14]	other results
Stable	C=C1/C=C/C(=O)N[C@H](C)C(=O)N[C@@H](C(C)C)C(=O)O[C@@H]([C@H](C)CCCCCC)[C@H](CCOC(=O)CCCCCCCCCCCCCCCCC)C(=O)N1	> 50				
Stable	C=C1/C=C/C(=O)N[C@@H](C)C(=O)N[C@H](C(C)C)C(=O)O[C@H]([C@@H](C)CCCCCC)[C@@H](CCO[Si](c2ccccc2)(c2ccccc2)C(C)(C)C)C(=O)N1	1.27	5.11	7.02	1.37	Ratio IC50 [19]: 4
Stable	CCCCCC[C@@H](C)[C@@H]1OC(=O)[C@H](C(C)C)NC(=O)[C@@H](C)NC(=O)/C=C/[C@H](CO)NC(=O)[C@H]1CCOCc1ccccc1	33.6				
Stable	C=C1/C=C/C(=O)N[C@@H](C)C(=O)N[C@H](C(C)C)C(=O)OC([C@@H](C)CCC)[C@@H](CCOCc2ccc(OC)cc2)C(=O)N1 (single isomer, unassigned)	13.7				
Stable	C=C1/C=C/C(=O)N[C@@H](C)C(=O)N[C@H](C(C)C)C(=O)O[C@@H]([C@H](C)CCCCCC)[C@H](CCO[Si](c2ccccc2)(c2ccccc2)C(C)(C)C)C(=O)N1	0.88	3.75	2.93	0.78	
Stable	C=C1/C=C/C(=O)N[C@H](C)C(=O)N[C@@H](C(C)C)C(=O)O[C@@H]([C@H](C)CCCCCC)[C@H](CCOC(=O)OC(C)(C)C)C(=O)N1	5.43				
Stable	C=C1/C=C/C(=O)N[C@@H](C)C(=O)N[C@H](C(C)C)C(=O)O[C@@H]([C@H](C)CCCCCC)[C@H](CCOCc2ccc(OC)cc2)C(=O)N1	4.6	10.1	7.98	0.79	
Stable	C=C1/C=C/C(=O)NCC(=O)N[C@@H](C(C)C)C(=O)O[C@@H]([C@H](C)CCCCCC)[C@H](CCO[Si](c2ccccc2)(c2ccccc2)C(C)(C)C)C(=O)N1	2.31	3.49	4.69	1.34	Ratio IC50 [19]: 2
Stable	C=C1/C=C/C(=O)N[C@H](C)C(=O)N[C@@H](C(C)C)C(=O)O[C@@H]([C@H](C)CCCCCC)[C@H](CCOCc2ccc(OC)cc2)C(=O)N1	2.49				
Stable	C=C1/C=C/C(=O)N[C@H](C)C(=O)N[C@@H](C(C)C)C(=O)O[C@@H]([C@H](C)CCCCCC)[C@H](CCOC(=O)C23CC4CC(CC(C4)C2)C3)C(=O)N1	7.72				

The remaining lines, values behind:

Compound	Stability [8]	IC50 [7] [µM]	IC50 [12] [µM]	IC50 [13] [µM]	Ratio IC50 [14]	other results
Cc1ccc(NC(=O)c2ccc(CN3CCN(C)CC3)cc2)cc1Nc1nccc(-c2cccnc2)n1 [IMATINIB]						mortality at 0.8 ug/ml [1]: 0%; mortality at 4 ug/ml [2]: 0%; mortality at 20 ug/ml [3]: 0%; mortality at 50 ug/ml [4]: 0%; mortality at 100 ug/ml [5]: 100%; growth inhibition (GI) [6]: 71%
C#CCCCCCCCCC(=O)OCC[C@@H]1C(=O)NC(=C)/C=C/C(=O)N[C@H](C)C(=O)N[C@@H](C(C)C)C(=O)O[C@H]1[C@H](C)CCCCCC	Stable	4.41				MIC [9]: > 64 µg/mL; Activity [10]: Active
C=C1/C=C/C(=O)N[C@H](C)C(=O)N[C@@H](C(C)C)C(=O)O[C@@H]([C@H](C)CCCCCC)[C@H](CCO[Si](c2ccccc2)(c2ccccc2)C(C)(C)C)C(=O)N1	Stable	0.64	6.26	6.81	1.09	MIC [9]: > 64 µg/mL; half-life at 1 mg/ml [11]: 14.3 h; Activity [15]: Active; mortality at 0.8 ug/ml [1]: 0%; mortality at 4 ug/ml [2]: 0%; mortality at 20 ug/ml [3]: 0%; mortality at 50 ug/ml [4]: 0%; mortality [16]: Nd(Insoluble); growth inhibition (GI) [17]: 66%; growth inhibition (GI) [18]: 70%; growth inhibition (GI) [6]: 75%
CCCCCC[C@@H](C)[C@@H]1OC(=O)[C@H](C(C)C)NC(=O)[C@@H](C)NC(=O)/C=C/[C@H](CO)NC(=O)[C@H]1CCOCc1ccc(OC)cc1	Stable	21.4				
C#CCCCC(=O)OCC[C@@H]1C(=O)NC(=C)/C=C/C(=O)N[C@H](C)C(=O)N[C@@H](C(C)C)C(=O)O[C@H]1[C@H](C)CCCCCC	Stable	8				
C=C1/C=C/C(=O)N[C@@H](C)C(=O)N[C@H](C(C)C)C(=O)O[C@H]([C@@H](C)CCC)[C@@H](CCO)C(=O)N1		> 50	> 20	> 20		
Cc1ccc(NC(=O)c2ccc(CN3CCN(C)CC3)cc2)cc1Nc1nccc(-c2cccnc2)n1 [IMATINIB MESYLATE]		0.31				
C=C1/C=C/C(=O)NC(C)C(=O)NC(C(C)C)C(=O)O[C@@H]([C@H](C)CCCCCC)[C@H](CCOCc2ccccc2)C(=O)N1 (single isomer, unassigned)	Stable	3.06				
C=C1/C=C/C(=O)N[C@H](C)C(=O)N[C@@H](C(C)C)C(=O)O[C@@H]([C@H](C)CCCCCC)[C@H](CCOC(=O)[C@H](Cc2ccccc2)NC(=O)OC(C)(C)C)C(=O)N1	Stable	5.95				
C#CCCCCCCCCC(=O)OCC[C@@H]1C(=O)N[C@@H](CO)/C=C/C(=O)N[C@H](C)C(=O)N[C@@H](C(C)C)C(=O)O[C@H]1[C@H](C)CCCCCC	Stable	17.9				
C=C1/C=C/C(=O)N(C)CC(=O)N[C@@H]([C@H](O)C(N)=O)C(=O)O[C@@H]([C@H](C)CCCCCCCCCCCC(C)C)[C@H](C)C(=O)N1			0.3	0.08	0.27	
C=C1/C=C/C(=O)N[C@H](C)C(=O)N[C@@H](C(C)C)C(=O)O[C@@H]([C@H](C)CCCCCC)[C@H](CCOC(=O)CP(=O)(OCC)OCC)C(=O)N1	Stable	7.9				
C=C1/C=C/C(=O)N(C)CC(=O)N[C@@H](C(C)C)C(=O)O[C@@H]([C@H](C)CCCCCC)[C@H](CCO[Si](c2ccccc2)(c2ccccc2)C(C)(C)C)C(=O)N1	Stable	0.4				MIC [9]: > 64 µg/mL; half-life at 1 mg/ml [11]: 20.1 h
C=C1/C=C/C(=O)N(C)CC(=O)N[C@@H]([C@H](O)C(=O)OC)C(=O)O[C@@H]([C@H](C)CCCCCCCCCCCC(C)C)[C@H](C)C(=O)N1			0.32	0.12	0.38	
O=C(O)c1cn(C2CC2)c2cc(N3CCNCC3)c(F)cc2c1=O [CIPROFLOXACIN]						MIC [9]: 0.5 µg/mL (≈ 1.51 µM)
Nc1ccn([C@@H]2O[C@H](CO)[C@@H](O)C2(F)F)c(=O)n1 [GEMCITABINE]			0.57	8.9	15.6	
C=C1/C=C/C(=O)N[C@H](C)C(=O)N[C@@H](C(C)C)C(=O)O[C@@H]([C@H](C)CCCCCC)[C@H](CCOC(=O)CC(c2ccccc2)(c2ccccc2)c2ccccc2)C(=O)N1	Stable	3.79				
C=C1/C=C/C(=O)N[C@@H](C)C(=O)N[C@H](C(C)C)C(=O)O[C@H]([C@H](C)CCCCCC)[C@@H](CCO[Si](c2ccccc2)(c2ccccc2)C(C)(C)C)C(=O)N1	Stable	1.78	2.98	2.69	0.9	Ratio IC50 [19]: 3
C=C1/C=C/C(=O)N[C@@H](C)C(=O)N[C@H](C(C)C)C(=O)O[C@H]([C@@H](C)CCCCCC)[C@@H](CCO)C(=O)N1		4.86	12.3	9.17	0.74	MIC [9]: 8 µg/mL (≈ 16.2 µM); half-life at 1 mg/ml [11]: 0.54 h; Stability [20]: Unstable

— ChEMBL document CHEMBL3992529, “Total Syntheses and Biological Activities of Vinylamycin Analogues” (J Med Chem, 2017)
